Laboratory results as given in ChEMBL document CHEMBL4513216, “Probing the Open Global Health Chemical Diversity Library for Multistage-Active Starting Points for Next-Generation Antimalarials” (ACS Infect Dis, 2020).

Assay: Toxicity liver stage against HepG2, at 10uM
Format: cell-based
Design: test concentration 10 uM, cell line HepG2-A16-CD81EGFP
Details: human, HepG2-A16-CD81EGFP cells; read-out: INHIBITION
Method in brief: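 Uninfected HepG2-A16-CD81EGFP cells, 3 × 10^3 per well, 1536-well, plated on prespotted compound at 10 μM final, parasite-free screening media added to match infected plates; puromycin 10 μM positive, DMSO 0.5% negative; run in parallel with 48 h PbLuc assay at 37 °C, 5% CO2; viability by CellTiter-Glo luminescence, normalized to controls.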

Compound | cytotoxicity at 10 µM [%]
CC(=O)c1c(F)cccc1N1CCC(C(N)=O)CC1 | 6.75
CN(C)Cc1nnc2n1CCN(Cc1ccccn1)CC2 | 2.05
Cc1cc(N2CCN(C(=O)CCc3scnc3C)CC2)cc(C)n1 | -48.4
CN1CCN2C(=O)N(c3ccccc3)C[C@H]2C1 | 3.7
CC(C)(C)S(=O)(=O)CCNC(=O)c1ccc2cc[nH]c2c1 | -2.61
COc1cccc(C(O)C(=O)N(C)CCc2ccccn2)c1 (stereo not given) | 0.413
CCOC(C)c1nc(COc2nc(C)no2)cs1 (stereo not given) | -1.64
COc1cc(N2CCC3(CCCN3Cc3cnn(C)c3)CC2)ncn1 | 6.5
CC(CNS(N)(=O)=O)Oc1ccc(Cl)cc1 (stereo not given) | -5.37
COc1ccc(Cl)cc1NCC(=O)NCCNc1cnccn1 | -11.4
Cc1c(C)n(CC(O)CN2CCC(C)CC2)c2c(Cl)cccc12 (stereo not given) | -5.12
CC(C)NC(=O)[C@]12COC[C@H]1CN(Cc1cnn(C)c1)C2 | 3.63
CCN(CC)C1(Cc2cc(COC)on2)COC1 | -2.45
CCn1cc(Br)c(C(=O)NCc2ccc(F)cc2)n1 | -3.01
Cc1cccc(N2CCN(C(=O)CN3CCN(CCO)CC3)CC2)c1 | -15.5
CC(=O)N1CC(=O)N(c2ccsc2)CC12CCN(Cc1ccoc1)C2 (stereo not given) | 5.56
Cn1cc(CN2CC[C@H]3OCC[C@@H](C(=O)N4CCCCO4)[C@@H]3C2)cn1 | -2.1
Cn1cc(N2CCCC(Nc3ccc4c(c3)CCCO4)C2=O)cn1 (stereo not given) | -6.79
CCCNC(=O)c1cncc(CC2CCCN(C)C2)c1 (stereo not given) | -16
OC1(CN2CCCC2)CCCN(Cc2cnc(-c3ccco3)nc2)C1 (stereo not given) | -6.84
Cc1ccc(C(=O)N(Cc2cccnc2)C[C@@H]2CCC(=O)N2)s1 | -77.9
O=C(O)C1CCCN(c2nc3c(-c4ccccc4)csc3c(=O)[nH]2)C1 (stereo not given) | -10.1

Compound | cytotoxicity at 10 µM [%]
CCc1nc(C)c([C@H]2CN(C)C[C@@H]2C(=O)Nc2ccccc2F)[nH]1 | 2.16
CCCOC(C)C(=O)N1CCC(O)(c2ccc3nc(C)ccc3c2)CC1 (stereo not given) | 1.12
CSCC(=O)Nc1nccn1Cc1ccc(Br)cc1 | -45.8
CCc1nc(C)c(-c2nccn2CC2CCN(C3CCCC3)CC2)[nH]1 | 3.98
c1cnn(-c2ccc(CN3CCCC(Cn4cncn4)C3)cc2)c1 (stereo not given) | -2.63
CC(=O)c1ccc(C(=O)N(C)Cc2nc(-c3ccccn3)no2)s1 | 2.45
O=C(Nc1ccncc1)N(CCO)Cc1ccsc1 | -3.98
COC(=O)CC(C1=Cc2ccccc2OC1)c1oc(C)cc(=O)c1O (stereo not given) | -8.51
CSCC(=O)N1CCc2[nH]nc(-c3ccc4c(c3)OCO4)c2C1 | -139
COc1ccc(C(O)CNc2c(C#N)c(=O)n(C)c(=O)n2C)cc1 (stereo not given) | -7.34
COc1ccc(-c2noc(CN3CCCC3Cn3cccn3)n2)cc1 (stereo not given) | 2.88
CN(C)[C@@H]1CN(C(=O)c2cc3cccc(F)c3[nH]2)C[C@H]1O | -1.49
CC(C)C(C(=O)N1CCCN(Cc2cscn2)CC1)n1cncn1 (stereo not given) | -2.1
CCc1cc(C(=O)N2CCc3c(ncn3CCc3ccccc3)C2)[nH]n1 | -3.64
CCc1n[nH]c(C2CN(Cc3nnc(C4CCC4)o3)CCO2)n1 (stereo not given) | -6.28
Cn1ccc2cc(C(=O)N3CC[C@@]4(O)CCCC[C@H]4C3)ccc21 | -46.8
COc1ccc(-c2n[nH]cc2CN(C)CCc2scnc2C)c(F)c1 | 3.06
Cc1nc(CN2C(=O)COC3(CCN(Cc4nccs4)CC3)C2C)cs1 (stereo not given) | -10.4
CC(C(=O)NCc1ccc(N2CCCCCC2)nc1)S(C)(=O)=O (stereo not given) | -11.9
O=C(Cn1cc(C2CC2)nn1)NC(c1ccc(Cl)cc1)C1CC1 (stereo not given) | 2.16
COC(=O)c1ccc(CNC2CC(=O)N(Cc3cccc(F)c3)C2)cc1 (stereo not given) | 4.43
c1ccc(CNc2cc(C3CCCNC3)ccn2)nc1 (stereo not given) | -0.565

Compound | cytotoxicity at 10 µM [%]
CC(=O)NC(Cc1c[nH]c2cc(F)ccc12)C(=O)Nc1cnn(C)c1 (stereo not given) | 13.9
CCN(Cc1cccc2c1OCO2)C(=O)NC1CC1 | -9.48
O=C(CN(Cc1cccnc1)CC1CCCO1)Nc1ccc(F)cc1 (stereo not given) | -10.7
O=C1CC(c2ccc(F)cc2)c2snc(C(=O)O)c2N1 (stereo not given) | 0.833
CNC(=O)NC(=O)COc1c(C(C)=O)ccc(Cl)c1Cl | 26.6
CCCc1cc(NCCC2CCCOC2)n2nccc2n1 (stereo not given) | 3.63
CN(C)C(=O)c1ccc(CNC(=O)NCCN(C)C2CCCC2)cc1 | -5.58
O=C(C1=CCCC1)N1CCC[C@]2(C[C@@H](Oc3ncccc3F)CO2)C1 | -15.5
Cc1nn(C)c2cn(CC(=O)NC3CCSCC3)nc12 | 0.243
CCC(CC)C(=O)NS(=O)(=O)c1ccc(C#N)cc1C(F)(F)F | -15.9
CCc1noc(CN(Cc2cccs2)C2CC2)n1 | 1.44
CN1CCCC1CCNC(=O)Nc1ccccc1 (stereo not given) | 0.238
O=C(C[C@@H]1COC[C@H]2CN(C3CCOCC3)C[C@@H]12)Nc1cnccn1 | 12
Cc1cc(C)cc(C(=O)Nc2cn[nH]c2)c1 | -6.57
CN1CCN(C)C(c2nnc3ccc(C(=O)N4CCOCC4)cn23)C1 (stereo not given) | -130
COc1nc(C)ccc1CNC(=O)NC(C)(C)c1ncc(C)s1 | 14.7
Cc1cc(C(=O)N2CC[C@@H]3CN(CCC(C)C)S(=O)(=O)[C@@H]3CC2)no1 | 1.58
CN(C)C(=O)[C@H]1CC[C@@H]2[C@@H](CCN2Cc2ccccn2)O1 | 3.21
CCc1nc(C2CCCN(C(=O)c3ccccc3Cl)C2)no1 (stereo not given) | -5.43
O=C1NCC2(CCCN(Cc3ccc(Cl)s3)C2)Oc2ccccc21 (stereo not given) | 8.69
C[C@@H]1CCC[C@H](C)N1CC(=O)N1CCc2[nH]c(-c3ccccc3)nc2C1 | 4.02
CC(=O)Nc1ccc(OCc2noc(C(=O)N3CCCC3)n2)cc1 | -12.3

Compound | cytotoxicity at 10 µM [%]
Cc1noc(CCCC(=O)N(CCC(=O)O)Cc2ccc(F)c(F)c2)n1 | -11.3
Cc1ccccc1C(=O)CN1C(=O)c2ccccc2CS1(=O)=O | -10.1
O=C(NC1CCC1)[C@H]1C[C@H]2NCCO[C@@H]2C1 | -131
Cc1n[nH]c(C)c1Sc1ccccc1NC(=O)N1CCN(C)CC1 | -12.9
O=C(NCCN1CCOCC1)c1cc(-c2ccccc2Cl)[nH]n1 | -4.02
CCn1c(CN2CCN(CC(N)=O)CC2)nc2c(F)cccc21 | -9.88
CCOCC(=O)N1CCC(Cc2nnc(SC)n2C)CC1 | -53
CCOc1ccc(C(=O)Nc2c(C)nc3ccc(Cl)cn3c2=O)cc1 | -4.31
COc1ccccc1COCC(O)CN1CCC(c2ccn[nH]2)CC1 (stereo not given) | -2.54
Cc1cc(C)c(CNC(=O)NCCNc2ncccn2)c(=O)[nH]1 | -49.4
CN(C(=O)CN1CCc2nn(C)c(=O)cc2C1)c1nccs1 | 10.4
Cc1ccnc(NC(=O)c2cccc(OCc3nnnn3C)c2)c1 | -0.319
CNC(=O)[C@@H]1C[C@H](n2cc(-c3ccc(Cl)cc3)nn2)CN1 | 5.89
CC(C)CCN1CC2(CCN(C3CCCOC3)CC2)OC1=O (stereo not given) | 6.31
COc1ccccc1N1CCN(c2nc(N)nc3[nH]cnc23)CC1 | 2.77
CC(C)n1cc(N2CC(C(=O)N3CCCC3)CC2=O)cn1 (stereo not given) | 3.79
CC(NC(=O)N1CCNC(=O)CC1)c1ccc(C(F)(F)F)cc1 (stereo not given) | 13.7
Fc1cccc(CN2CCOC3(COCCN(CC4CC4)C3)C2)c1 (stereo not given) | -111
COc1ccccc1-c1nc(C(=O)N2CCOCC2)n2ccncc12 | 11.9
CC(=O)N1CCC(C(=O)Nc2nnc(C(F)(F)F)[nH]2)CC1 | -3.37
Cc1cc(=O)n2ncnc2n1CC(O)COCc1ccccc1Cl (stereo not given) | 3.52
Cc1cccc(NC(=O)N2CCC3(CC(=O)N(c4ccsc4)C3)C2)c1 (stereo not given) | 6.47

Compound | cytotoxicity at 10 µM [%]
CC(=O)N1CCCC1C(=O)NCCOc1cccc(F)c1 (stereo not given) | -7.81
COCC1CN(c2ccc(C#N)c(Cl)c2)CCO1 (stereo not given) | 4.86
CCn1c(SCC(=O)N2CCOCC2)nc2cc(C)[nH]c2c1=O | 7.72
COc1ccc(C(C)NC(=O)c2nn(C)c(C)c2Br)cc1 (stereo not given) | 9.18
O=C(c1cc[nH]n1)N1CCCC1C1CCN(Cc2ccccc2)CC1 (stereo not given) | 1.98
O=C1CC(NCc2ccccn2)CN1CCc1ccc(F)cc1 (stereo not given) | 7.18
O=C(Cc1ccsc1)N1CCOC(c2nc(-c3ncccn3)no2)C1 (stereo not given) | -7.83
COc1cc(CNC2CCCN(c3cccnn3)C2)cc2c1OCO2 (stereo not given) | -2.22
Cc1ccc(C)c(CNC(=O)NC(C)(C(=O)O)c2ccco2)c1 (stereo not given) | -10.8
Cn1cnc(-c2nc(C(=O)NCCN3CCOCC3)c3ccccn23)c1 | -103
NC(=O)CN(CC(=O)NCc1cc(F)cc(F)c1)C1CCCC1 | -8.58
Cc1cnc(CN(C)C2CCN(Cc3cnc(C)s3)C2)o1 (stereo not given) | -0.0499
Nc1nccnc1CC1CCCN(Cc2c[nH]c3ccccc23)C1 (stereo not given) | 2.81
CC1CCCCN1C1CN(c2nc(C3CCCC3)nc3c2cnn3C)C1 (stereo not given) | -0.699
COc1ncc(C(=O)N2CCCC3(C=Cc4ccccc4O3)CC2)cn1 (stereo not given) | 7.61
CCc1nc(N)sc1C(=O)N1CCC(c2cc(O)nc(C)n2)CC1 | -2.56
CC(C)(C)n1cc(C2=CCN(CCNC(=O)c3ccccc3)CC2)cn1 | -0.262
O[C@@H]1C[C@@H](c2nc(Cc3ccccc3)no2)N(Cc2ccc(F)cc2)C1 | 0.296
Cc1nn(CCN2CCSCC2)cc1CNCC1CC1 | -7.03
Cc1nn(C)c2c(N3CCN(C)CC3)nc(C3CC3)nc12 | -5.2
Fc1ccccc1CNc1ccnc(C2CCNCC2)c1 | 8.88
CNc1nc(CS(=O)(=O)c2ccccc2)cs1 | 13
